UPR CHOP act = activators of apoptotic arm of unfolded protein response (CHOP). 330,000 tested, 0.34% active. CHO-CHOP luciferase reporter, UPR activation, luminescence; percent of tunicamycin response over DMSO baseline. activation, % at 10 µM;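 active = at 10 µM dose, activation of 40% or more, normalized to positive control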
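Assay system: CHO-CHOP cells, stable luciferase reporter of PERK-eIF2a-CHOP signalling / Buffer or medium: F12 plus 10% serum / Compound dosing: one dose, 10 µM in 0.5% DMSO / Times: 6 h compound treatment, 37 °C / Technique: luciferase luminescence / Read-out: % reporter activation, DMSO baseline versus tunicamycin full activation / Benchmarks: tunicamycin and DMSO controls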
697 NFkB inh = lowers PMA/ionomycin-induced NF-kB signal in 697 B cells. 697 B-cell NF-kB luciferase reporter, 16 h. inhibition, % at 4 µM. 330,000 tested, 0.33% active. AID 435022; in the data active = inhibition above about 35%
CRFBP-R2 block = CRF-BP/CRF-R2 complex antagonism; inhibition, % at 11.8 µM; AID 588475; HEK293 CRF-R2/CRF-BP, CRF-induced calcium fluorescence; 350,000 tested, 0.59% active;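 active = inhibition of the ligand-induced calcium signal above about 50% at the single tested concentration, limit read from the data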
XBP1 UPR activ = adaptive UPR (XBP1) activation; CHO-XBP1 luciferase reporter, IRE1-XBP1 UPR activation, luminescence; percent of tunicamycin response, DMSO as zero; 330,000 tested, 0.33% active; AID 463104; activation, % at 20 µM;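 active = versus positive control, 20 µM dose yields 30% or more activation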
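Material – CHO cell line with stable XBP1 luciferase reporter · Buffer or medium – F12 plus 10% FBS · Compound – single point, 20 µM final compound, 1% DMSO · Schedule – 16-18 h cell attachment at 37 °C, then 6 h compound exposure · Signal – Steady-Glo luminescence read · Benchmarks – high control tunicamycin 10 µg/mL final, low control DMSO vehicle only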
Jurkat NFkB inh = lowers PMA/ionomycin-induced NF-kB signal in Jurkat cells; 330,000 tested, 0.53% active; inhibition, % at 4 µM; PMA/ionomycin-induced NF-kB luciferase reporter, luminescence; AID 435003; in the data active = inhibition above about 50%
A number is an active result; i = inactive; nt = no result shown. Sampled rows, rich in hits. Any-hit rate of the full collection: about 1.8%.

SMILES | UPR CHOP act | 697 NFkB inh | CRFBP-R2 block | XBP1 UPR activ | Jurkat NFkB inh
C=CCn1cnc2c(c1=O)c1nc3ccccc3nc1n2/N=C/c1cc(OC)c(OC)c(OC)c1 | i | i | i | i | i
Cc1ccc(-c2nnc(SCC(=O)N3CCN(c4ccccc4)CC3)o2)cc1 | i | i | 88 | i | i
COc1ccc(NC(=O)CNc2cccc(S(=O)(=O)N3CCCCCC3)c2)c([N+](=O)[O-])c1 | i | i | i | i | i
COc1cc(C2c3cc4c(cc3OC(NCc3ccccc3)C2C)OCO4)cc(OC)c1OC (centres undefined) | nt | nt | i | nt | nt
Cn1c(=O)c2c(ncn2CC(=O)OCC(=O)Nc2ccccc2)n(C)c1=O | i | i | i | i | i
Cc1ccc(NC(=O)Cn2ncn3c(cc4ccccc43)c2=O)cc1F | i | i | 60 | i | i
N#Cc1c(C(F)(F)F)cc(-c2ccc(Cl)cc2)[nH]c1=O | i | i | 63 | i | i
CC(C)(C)C(=O)NC(=S)NCCc1ccccc1 | i | i | 51 | i | i
O=S(=O)(Nc1cc(C(F)(F)F)ccc1N1CCOCC1)c1ccccc1 | i | i | i | i | i
O=C(O)C1C2CCC(O2)C1C(=O)Nc1ccc(Br)cc1F (centres undefined) | nt | nt | i | nt | nt
Cc1ccc(NC(=O)COC(=O)CCc2c[nH]c3ccccc23)c(C)c1 | i | i | 54.5 | i | i
CC1=CC(C)(C)N2C(=O)C3(C(C#N)=C(N)Oc4cc(O)ccc43)c3c(C)c(C)cc1c32 (centres undefined) | i | i | 66 | i | i
Cc1ccccc1C(=O)NC1CC2CCCC(C1)N2CC(C)C (centres undefined) | nt | nt | i | nt | nt
O=C1C=CC(=O)N1c1ccccc1N1C(=O)C=CC1=O | nt | nt | 97 | nt | nt
N#Cc1ccc(CC(=O)c2ccccc2)[nH]c1=O | nt | nt | i | nt | nt
COc1cc(C=O)ccc1Oc1cnccn1 | i | i | 56 | i | i
O=[N+]([O-])c1cccc(COc2ccc(CN3CCOCC3)cc2)c1 | nt | nt | 81.7 | nt | nt
Cc1ccc(NC(=O)CN(C)C(=O)c2ccccc2Sc2ccccc2C#N)cc1 | i | i | i | i | i
CSc1ncccc1C(=O)OCC(=O)c1ccccc1 | i | i | i | i | i
COc1ccc(NC(=S)NCc2cccnc2)cc1OC | i | i | i | i | i
c1ccc(-n2c(-c3ccncc3)nnc2-c2ccco2)cc1 | i | i | 55.6 | i | i
Cc1ccc2c(c1)N(S(=O)(=O)c1ccc(F)cc1)C(C(C)(C)C)CO2 (centres undefined) | i | i | i | i | i
CCOc1ccc(CCNC(=O)C2CCCN(c3ncnc4c3nc3n4CCCCC3)C2)cc1 (centres undefined) | i | i | 115 | i | i
COc1ccc(Cl)cc1NC(=O)C(C)NC(c1ccccc1)c1ccccc1 (centres undefined) | i | i | 53.2 | i | i
COc1ccc(-c2csc(NC(=O)CN3C(=O)C4CC=CCC4C3=O)n2)cc1OC (centres undefined) | i | i | 57 | i | i
SMILES | UPR CHOP act | 697 NFkB inh | CRFBP-R2 block | XBP1 UPR activ | Jurkat NFkB inh
COc1ccc(Nc2c3c(nc4ccccc24)CCC3)c(OC)c1 | i | i | i | i | i
Cn1c(=O)n(C)c2cc(S(=O)(=O)Nc3cc(Cl)ccc3O)ccc21 | i | i | 103 | i | i
Cc1nnc(N2CCCC(C(=O)NCc3ccc(OC(C)C)cc3)C2)c2nn(-c3ccccc3)c(C)c12 (centres undefined) | i | i | i | i | i
O=C(CS(=O)(=O)c1ccc(Cl)cc1)Nc1nnc(-c2cccs2)o1 | i | i | i | i | i
CC1(c2ccccc2)CC(C)(C)N2C(=O)C3(C(C#N)=C(N)Oc4cc(O)ccc43)c3cccc1c32 (centres undefined) | i | i | 116 | i | i
C/C(=N\NC(=O)c1cccc(Cl)c1)C1C(=O)c2ccccc2C1=O | i | i | 85 | i | i
COc1ccc(/C=C/C(=O)OCC(=O)Nc2cc3oc4ccccc4c3cc2OC)cc1 | 115 | i | nt | 163 | i
O=C(NNC1=C(C(=O)C(F)(F)F)CCC1)c1ccc(Cl)cc1 | i | i | i | i | i
COc1ccc(N2CCN(CCCNC(=O)C(=O)c3c(C)[nH]c4ccccc34)CC2)cc1 | i | i | 62.1 | i | i
CCC(=O)Nc1cc(Cl)ccc1N1CCN(C(=O)CC)CC1 | i | i | 81.3 | i | i
CCOc1ccc(NC(=O)CN(C)C(=O)c2cc(S(=O)(=O)N3CCCCC3)ccc2C)cc1OCC | i | i | i | i | i
CC(C)OC(=O)c1ccccc1C(=O)c1ccc(N)c([N+](=O)[O-])c1 | i | i | 56 | i | i
N#C/C(=N\Nc1ccc(Cl)cc1)C(=O)c1ccccc1 | i | i | 83.3 | i | i
Cc1ccc(NC(=O)C2CCCN2C(=O)c2cccs2)cc1C (centres undefined) | i | i | 54 | i | i
Cc1ccc(C)c(NC(=O)c2ccccc2NS(=O)(=O)c2cc([N+](=O)[O-])ccc2C)c1 | i | i | 77.9 | i | i
Cc1ccc(C)c(S(=O)(=O)N2CCN(C(=O)c3ccncc3)CC2)c1 | i | i | i | i | i
CC(C)(O)C#Cc1ccc(CN2CCCC(CNC(=O)c3ccco3)C2)cc1 (centres undefined) | i | i | i | i | i
CCOC(=O)[C@H]1[C@H]2COc3ccc(Cl)cc3[C@@H]2N2C(=O)[C@@H](CO)NC(=O)[C@@]12C | i | i | i | i | i
CCn1nc(C)c(CN2CCCCC2C(=O)Nc2ccc(Oc3cccnc3)cc2)c1C (centres undefined) | i | i | i | i | i
CCOc1ccc(N=Nc2c(=O)[nH]n3c(=O)c4c([nH]c23)CCCC4)cc1 | i | i | 51 | i | i
O=c1c2ccccc2ncn1-c1cccc(Br)c1 | i | i | i | i | i
CN(CC(=O)Nc1ccc(F)cc1)C(=O)Cn1cnc2ccc(Cl)cc2c1=O | i | i | i | i | i
COc1cccc(Oc2ccc(OC)cc2C(=O)O)c1 | i | i | 74.1 | i | i
CCOC(=O)c1sc2nc(C)n(CC(=O)NCC3CCCO3)c(=O)c2c1C (centres undefined) | i | i | 58.0 | i | i
COc1cccc(NC(=O)CN(C)CC(=O)c2c(C)[nH]c3ccccc23)c1 | i | i | i | i | i
CC(C)(C)c1ccc(C(=O)NC(=S)Nc2nc3c(s2)CCCC3)cc1 | i | i | i | i | i
Clc1ccccc1NN(Cc1ccccn1)c1ccccc1Cl | nt | nt | i | nt | nt

Assay outcomes deposited in PubChem BioAssay by Sanford-Burnham Center for Chemical Genomics.
